Measurements reported in ChEMBL document CHEMBL1687788, “Characterization of two newly identified genes, vgaD and vatH, [corrected] conferring resistance to streptogramin A in Enterococcus faecium” (2010).
≈ marks a conversion by molar mass, not a printed value.

Tests used:
Format in all cases: functional
[1] = tested on: Enterococcus faecium; test: Antibacterial activity against quinupristin-dalfopristin resistant and ermB gene expressing Enterococcus faecium isolate CS121 containing streptogramin A resistance genes vatG and vgaD isolated from poultry stool samples
[2] = tested on: Enterococcus faecium; test: Antibacterial activity against quinupristin-dalfopristin resistant and ermB gene expressing Enterococcus faecium isolate CS106 containing streptogramin A resistance genes vatG and vgaD isolated from poultry stool samples
[3] = tested on: Enterococcus faecium; test: Antibacterial activity against quinupristin-dalfopristin resistant and ermB gene expressing Enterococcus faecium isolate CS103 containing streptogramin A resistance genes vatG and vgaD isolated from poultry stool samples
[4] = tested on: Enterococcus faecium; test: Antibacterial activity against quinupristin-dalfopristin resistant and ermB gene expressing Enterococcus faecium isolate CS098 containing streptogramin A resistance genes vatG and vgaD isolated from poultry stool samples
[5] = tested on: Enterococcus faecium; test: Antibacterial activity against quinupristin-dalfopristin resistant and ermB gene expressing Enterococcus faecium isolate AS115 containing streptogramin A resistance genes vatG and vgaD isolated from poultry stool samples
In short: (§1)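 Isolates were recovered from fecal samples (human, poultry, swine; 2000/2003) or retail meat (2003). Samples were enriched in Enterococcosel broth for 48 h at 37°C, then streaked on Enterococcosel agar containing Q-D at 2 μg/ml to select resistant E. faecium. vatG and vgaD were detected by PCR with gene-specific primers: 30 cycles, annealing at 55°C.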

[6] = tested on: Enterococcus faecium; test: Antibacterial activity against quinupristin-dalfopristin resistant and ermB and vanA gene expressing Enterococcus faecium isolate C19 containing streptogramin A resistance genes vatG and vgaD isolated from poultry stool samples
[7] = tested on: Enterococcus faecium; test: Antibacterial activity against quinupristin-dalfopristin resistant and ermB and vanA gene expressing Enterococcus faecium isolate A15 containing streptogramin A resistance genes vatG and vgaD isolated from poultry stool samples; in short: as §1
[8] = tested on: Enterococcus faecium; test: Antibacterial activity against quinupristin-dalfopristin resistant Enterococcus faecium isolate ES022 containing streptogramin A resistance genes vatG and vgaD isolated from swine stool samples
[9] = tested on: Enterococcus faecium; test: Antibacterial activity against quinupristin-dalfopristin resistant and ermB gene expressing Enterococcus faecium isolate KS46 containing streptogramin A resistance genes vatG and vgaD isolated from healthy human stool samples
[10] = tested on: Enterococcus faecium; test: Antibacterial activity against quinupristin-dalfopristin resistant and ermB gene expressing Enterococcus faecium isolate JS79 containing streptogramin A resistance genes vatG and vgaD isolated from healthy human stool samples
[11] = tested on: Enterococcus faecium; test: Antibacterial activity against quinupristin-dalfopristin resistant and vanA gene expressing Enterococcus faecium isolate GAV04 containing streptogramin A resistance genes vatG and vgaD isolated from chicken meat samples
[12] = tested on: Enterococcus faecium; test: Antibacterial activity against quinupristin-dalfopristin resistant and vanA gene expressing Enterococcus faecium isolate GAV12 containing streptogramin A resistance genes vatG and vgaD isolated from chicken meat samples; in short: as §1
[13] = tested on: Enterococcus faecium; test: Antibacterial activity against quinupristin-dalfopristin abd erythromycin sensitive aEnterococcus faecium U201 transconjugants receiving ermB genes and vatG gene from quinupristin-dalfopristin resistant Enterococcus faecium isolate
In short: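 Transconjugants came from broth mating: donor and recipient overnight M17 cultures were mixed 1:1 into fresh M17 broth for 6 h at 37°C. Selection was on BHI agar with erythromycin (100 μg/ml) and ampicillin (100 μg/ml) for 24 h at 37°C. The erythromycin and Q-D MICs were compared with the donor's.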

SMILES | MIC [1] | MIC [2] | MIC [3] | MIC [4] | MIC [5] | MIC [6] | MIC [7] | MIC [8] | MIC [9] | MIC [10] | MIC [11] | MIC [12] | MIC [13]
CC[C@H]1OC(=O)[C@H](C)[C@@H](O[C@H]2C[C@@](C)(OC)[C@@H](O)[C@H](C)O2)[C@H](C)[C@@H](O[C@@H]2O[C@H](C)C[C@H](N(C)C)[C@H]2O)[C@](C)(O)C[C@@H](C)C(=O)[C@H](C)[C@@H](O)[C@]1(C)O [ERYTHROMYCIN] | 256 µg/mL (≈ 349 µM) | 256 µg/mL (≈ 349 µM) | 256 µg/mL (≈ 349 µM) | 256 µg/mL (≈ 349 µM) | 256 µg/mL (≈ 349 µM) | 256 µg/mL (≈ 349 µM) | 256 µg/mL (≈ 349 µM) | 0.1 µg/mL (≈ 0.136 µM) | 256 µg/mL (≈ 349 µM) | 256 µg/mL (≈ 349 µM) | < 1 µg/mL | < 1 µg/mL | 256 µg/mL (≈ 349 µM)
CN[C@H](CC(C)C)C(=O)N[C@H]1C(=O)N[C@@H](CC(N)=O)C(=O)N[C@H]2C(=O)N[C@H]3C(=O)N[C@H](C(=O)N[C@H](C(=O)O)c4cc(O)cc(O)c4-c4cc3ccc4O)[C@H](O)c3ccc(c(Cl)c3)Oc3cc2cc(c3O[C@@H]2O[C@H](CO)[C@@H](O)[C@H](O)[C@H]2O[C@H]2C[C@](C)(N)[C@H](O)[C@H](C)O2)Oc2ccc(cc2Cl)[C@H]1O [VANCOMYCIN] | < 1 µg/mL | < 1 µg/mL | < 1 µg/mL | < 1 µg/mL | < 1 µg/mL | 256 µg/mL (≈ 177 µM) | 256 µg/mL (≈ 177 µM) | < 1 µg/mL | < 1 µg/mL | < 1 µg/mL | 256 µg/mL (≈ 177 µM) | 256 µg/mL (≈ 177 µM) | 
